ChEMBL document CHEMBL4406830, “Galloyl esters of trans-stilbenes are inhibitors of FASN with anticancer activity on non-small cell lung cancer cells” (Eur J Med Chem, 2019)
In brackets after ≈: the same amount, converted by molar mass. Activity calls are given as the source filed them. No cut-off for these calls is given here.

Assays:
[1] = molecular target: Fatty acid synthase (Homo sapiens) (UniProt P49327); assay: Inhibition of FASN in human PC9 cells harboring FASN expression and EGFR delE746-A750 mutant assessed as disruption of AKT/FASN positive feedback loop by measuring decrease in FASN expression after 48 hrs by Western immunoblot assay; assay type: cell-based
Sequence of Fatty acid synthase (Homo sapiens) (P49327 whole entry, looked up): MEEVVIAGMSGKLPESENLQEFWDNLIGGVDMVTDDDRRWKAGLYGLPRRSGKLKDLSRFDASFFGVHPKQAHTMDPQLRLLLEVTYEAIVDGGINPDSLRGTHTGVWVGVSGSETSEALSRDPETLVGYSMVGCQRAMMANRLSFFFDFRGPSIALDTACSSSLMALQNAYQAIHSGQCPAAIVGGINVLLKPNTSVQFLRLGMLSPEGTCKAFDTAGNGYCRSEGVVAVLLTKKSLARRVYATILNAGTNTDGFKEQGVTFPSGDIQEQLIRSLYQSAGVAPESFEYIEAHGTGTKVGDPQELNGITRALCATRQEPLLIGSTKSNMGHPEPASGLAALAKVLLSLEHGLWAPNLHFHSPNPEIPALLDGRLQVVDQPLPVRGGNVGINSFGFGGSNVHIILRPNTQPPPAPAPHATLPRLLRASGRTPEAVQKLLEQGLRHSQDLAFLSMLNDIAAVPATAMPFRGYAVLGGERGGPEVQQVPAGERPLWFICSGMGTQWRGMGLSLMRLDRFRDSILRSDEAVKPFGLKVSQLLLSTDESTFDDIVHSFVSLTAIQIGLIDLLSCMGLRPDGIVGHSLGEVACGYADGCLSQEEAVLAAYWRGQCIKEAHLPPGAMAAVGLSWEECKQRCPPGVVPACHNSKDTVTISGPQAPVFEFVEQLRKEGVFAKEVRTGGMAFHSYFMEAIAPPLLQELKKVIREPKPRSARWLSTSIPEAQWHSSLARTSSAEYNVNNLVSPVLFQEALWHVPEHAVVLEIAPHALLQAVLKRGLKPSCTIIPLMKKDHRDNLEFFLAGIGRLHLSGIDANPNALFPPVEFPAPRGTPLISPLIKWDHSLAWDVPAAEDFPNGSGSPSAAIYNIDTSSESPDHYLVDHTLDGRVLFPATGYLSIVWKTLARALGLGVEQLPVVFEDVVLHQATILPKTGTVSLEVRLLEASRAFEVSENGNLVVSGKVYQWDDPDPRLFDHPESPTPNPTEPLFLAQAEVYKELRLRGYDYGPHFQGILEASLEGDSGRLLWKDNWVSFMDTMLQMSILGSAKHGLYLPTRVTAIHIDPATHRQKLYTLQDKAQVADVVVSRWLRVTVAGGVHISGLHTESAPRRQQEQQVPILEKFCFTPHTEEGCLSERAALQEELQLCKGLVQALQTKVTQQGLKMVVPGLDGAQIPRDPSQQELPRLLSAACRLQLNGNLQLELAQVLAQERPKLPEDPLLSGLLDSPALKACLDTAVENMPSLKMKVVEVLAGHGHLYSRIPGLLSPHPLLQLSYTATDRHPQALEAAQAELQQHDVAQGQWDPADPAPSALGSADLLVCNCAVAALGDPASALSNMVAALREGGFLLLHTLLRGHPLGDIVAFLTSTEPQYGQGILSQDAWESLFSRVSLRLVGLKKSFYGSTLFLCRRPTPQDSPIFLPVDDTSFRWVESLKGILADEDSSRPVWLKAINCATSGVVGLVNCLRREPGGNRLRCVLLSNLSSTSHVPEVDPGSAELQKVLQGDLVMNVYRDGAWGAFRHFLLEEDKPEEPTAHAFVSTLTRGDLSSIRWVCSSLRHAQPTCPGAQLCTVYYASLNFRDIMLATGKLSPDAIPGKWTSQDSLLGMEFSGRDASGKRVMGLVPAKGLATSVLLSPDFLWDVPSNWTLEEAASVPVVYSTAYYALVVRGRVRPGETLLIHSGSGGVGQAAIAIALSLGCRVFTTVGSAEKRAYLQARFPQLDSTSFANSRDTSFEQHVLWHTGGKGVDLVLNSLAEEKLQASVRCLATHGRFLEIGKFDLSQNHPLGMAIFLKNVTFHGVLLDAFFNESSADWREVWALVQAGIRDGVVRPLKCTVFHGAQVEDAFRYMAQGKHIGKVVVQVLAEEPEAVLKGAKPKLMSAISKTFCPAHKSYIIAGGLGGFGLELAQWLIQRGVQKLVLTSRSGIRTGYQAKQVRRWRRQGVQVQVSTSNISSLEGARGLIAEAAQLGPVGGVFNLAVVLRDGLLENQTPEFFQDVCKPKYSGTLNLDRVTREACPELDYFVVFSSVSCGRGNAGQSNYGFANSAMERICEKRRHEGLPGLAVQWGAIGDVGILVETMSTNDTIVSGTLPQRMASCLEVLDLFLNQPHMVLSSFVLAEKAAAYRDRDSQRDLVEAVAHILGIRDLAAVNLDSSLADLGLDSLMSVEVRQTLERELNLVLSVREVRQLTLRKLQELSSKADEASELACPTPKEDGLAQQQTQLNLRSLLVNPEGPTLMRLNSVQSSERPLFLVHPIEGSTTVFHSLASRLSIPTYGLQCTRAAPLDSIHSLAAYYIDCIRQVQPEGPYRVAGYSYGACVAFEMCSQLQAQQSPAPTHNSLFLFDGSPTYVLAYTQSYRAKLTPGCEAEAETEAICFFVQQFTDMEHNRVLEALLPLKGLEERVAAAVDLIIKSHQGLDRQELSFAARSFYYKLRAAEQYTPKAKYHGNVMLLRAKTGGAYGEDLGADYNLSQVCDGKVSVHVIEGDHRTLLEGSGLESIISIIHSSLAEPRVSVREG
How it was run: (§1)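 PC-9 or H1703 cells were seeded at 8 × 10^5 per 100 mm dish and treated for 48 h at 1 or 5 µM (or 5, 50 and 100 µM). RIPA lysates were BCA-quantified and run on 8% SDS-PAGE, then transferred to PVDF. Blots were probed for FASN, AKT, phospho-AKT S473 and GAPDH and detected by ECL. Bands were quantified by densitometry and normalised to vehicle control.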

[2] = tested on: NCI-H1703; assay: Antiproliferative activity against human NCI-H1703 cells expressing FASN assessed as reduction in cell viability after 72 hrs by MTS assay; assay type: functional, cell-based; details: NCI-H1703, 72 h
How it was run: (§2)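 ATCC-sourced cells. H1299, H1650, H1703 and PC-9 were grown in RPMI 1640 with 10% FBS. A549 was grown in high-glucose DMEM with 10% FBS and 1 mM pyruvate. SAEC was grown in BEGM. Cells were seeded at 3 × 10^3 per well (H1650 3.5 × 10^3) and left to attach overnight. Serial dilutions from DMSO stocks were added, 0.1% DMSO final, for 72 h at 37 °C, 5% CO2. Medium was replaced, MTS added, and A490 read after 2 h. IC50 was taken from % viability versus log concentration, 3 experiments.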

[3] = tested on: NCI-H1703; assay: Antiproliferative activity against human NCI-H1703 cells expressing FASN assessed as growth inhibition at 25 uM after 72 hrs by MTS assay relative to control; assay type: functional; details: NCI-H1703, 72 h
How it was run: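 H1703 cells were treated with a single 25 µM concentration for 72 h. Viability was measured by MTS at 490 nm, with 0.1% DMSO and media-only correction, relative to untreated control. Mean ± SD of n = 3 independent determinations, unpaired t test against control.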

[4] = molecular target: Fatty acid synthase (Homo sapiens) (UniProt P49327); assay: Inhibition of FASN in human NCI-H1703 cells expressing FASN assessed as disruption of AKT/FASN positive feedback loop by measuring decrease in ratio of phosphoAKT/AKT expression at 1 uM after 48 hrs by Western immunoblot based densitometric assay relative to control; assay type: cell-based; how it was run: as §1
[5] = molecular target: Fatty acid synthase (Homo sapiens) (UniProt P49327); assay: Inhibition of FASN in human NCI-H1703 cells expressing FASN assessed as disruption of AKT/FASN positive feedback loop by measuring ratio of phosphoAKT/AKT expression at 1 uM after 48 hrs in presence of exogenous lipid concentrate by Western immunoblot based densitometric assay relative to control; assay type: cell-based
How it was run: (§3)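 PC-9 (2 µM) or H1703 (1 µM) cells were treated with compound, with or without lipid concentrate (1% v/v per figure legend), for 48 h. Cells were lysed in RIPA buffer and lysates run on SDS-PAGE western blots for FASN, AKT, phospho-AKT S473 and GAPDH. Bands were quantified by densitometry and normalised to untreated control.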

[6] = molecular target: Fatty acid synthase (Homo sapiens) (UniProt P49327); assay: Inhibition of FASN in human NCI-H1703 cells expressing FASN assessed as disruption of AKT/FASN positive feedback loop by measuring decrease in phosphorylated AKT expression at 1 uM after 48 hrs by Western immunoblot based densitometric assay relative to control; assay type: cell-based; how it was run: as §1
[7] = molecular target: Fatty acid synthase (Homo sapiens) (UniProt P49327); assay: (§4) Inhibition of FASN in human PC9 cells harboring FASN expression and EGFR delE746-A750 mutant assessed as disruption of AKT/FASN positive feedback loop by measuring reduction in phosphorylated AKT expression at 1 uM after 48 hrs by Western immunoblot based densitometric assay relative to control; assay type: cell-based; how it was run: as §1
[8] = Selectivity index, ratio of IC50 for human SAE cells lacking FASN expression to IC50 for human NCI-H1703 cells expressing FASN
How it was run: (§5)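 Index is the SAEC IC50 divided by the IC50 in the FASN-expressing NSCLC line. IC50s came from MTS viability after 72 h exposure at 37 °C, 5% CO2, DMSO 0.1% v/v. Absorbance was read at 490 nm after 2 h. The fit was % viability against log concentration, with 4 technical repeats and 3 independent experiments. NSCLC lines were grown in RPMI/10% FBS; SAEC in BEGM.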

[9] = Kinetic solubility of the compound in universal buffer at pH 7.4 measured at 25 degC after 24 hrs by UV/Visible spectroscopic analysis; assay type: physicochemical; details: read-out: Kinetic_solubility
[10] = molecular target: Fatty acid synthase (Homo sapiens) (UniProt P49327); assay: as §4, with “FASN” for “reduction in phosphorylated AKT”, “2” for “1”, “hrs in presence of exogenous lipid concentrate” for “hrs”; assay type: cell-based; how it was run: as §3
[11] = tested on: PC-9; assay: Antiproliferative activity against human PC9 cells harboring FASN expression and EGFR delE746-A750 mutant assessed as reduction in cell viability after 72 hrs by MTS assay; assay type: functional, cell-based; details: PC-9, 72 h; how it was run: as §2
[12] = molecular target: Fatty acid synthase (Homo sapiens) (UniProt P49327); assay: Inhibition of full length human FASN transfected in HeLa cell lysates at 10 uM using acetyl Co-A/malonyl Co-A as substrate preincubated with enzyme for 2 hrs followed by substrate addition measured after 10 mins in presence of NADPH by microplate reader analysis; assay type: subcellular; details: Lysate
How it was run: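 Human FASN was made by in vitro translation from a FASN plasmid. Lysate was diluted 3:7 in 100 mM potassium phosphate, pH 6.5, 1 mM EDTA. It was preincubated with compound (10 µM final) for 2 h at 37 °C. Buffer containing acetyl-CoA (55 µM) and NADPH (330 µM) was added, then the reaction was started with malonyl-CoA (500 µM stock). A340 was read at 0 and 10 min; triplicates.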

[13] = molecular target: Fatty acid synthase (Homo sapiens) (UniProt P49327); assay: Inhibition of FASN in human NCI-H1703 cells expressing FASN assessed as disruption of AKT/FASN positive feedback loop by measuring decrease in FASN expression after 48 hrs by Western immunoblot assay; assay type: cell-based; how it was run: as §1
[14] = Selectivity index, ratio of IC50 for human SAE cells lacking FASN expression to IC50 for human PC9 cells harboring FASN expression and EGFR delE746-A750 mutant; how it was run: as §5
[15] = tested on: A549; assay: Antiproliferative activity against human A549 cells expressing FASN assessed as reduction in cell viability after 72 hrs by MTS assay; assay type: functional, cell-based; details: A549, 72 h; how it was run: as §2
[16] = molecular target: Fatty acid synthase (Homo sapiens) (UniProt P49327); assay: Inhibition of FASN in human PC9 cells harboring FASN expression and EGFR delE746-A750 mutant assessed as disruption of AKT/FASN positive feedback loop by measuring reduction in AKT expression at 1 uM after 48 hrs by Western immunoblot based densitometric assay relative to control; assay type: cell-based; how it was run: as §1
[17] = tested on: NCI-H1299; assay: Antiproliferative activity against human NCI-H1299 cells expressing FASN assessed as reduction in cell viability after 72 hrs by MTS assay; assay type: functional, cell-based; details: NCI-H1299, 72 h; how it was run: as §2
[18] = molecular target: Fatty acid synthase (Homo sapiens) (UniProt P49327); assay: Inhibition of FASN in human PC9 cells harboring FASN expression and EGFR delE746-A750 mutant assessed as disruption of AKT/FASN positive feedback loop by measuring reduction in phosphorylated AKT expression at 5 uM after 48 hrs by Western immunoblot based densitometric assay relative to control; assay type: cell-based; how it was run: as §1

Row | inhibition [1] | IC50 [2] | Ratio [4] | Ratio [5] | Ratio [6] | Ratio [7] | solubility kinetic at 24 h [9] | Ratio [10] | IC50 [11] | inhibition [12] | inhibition [13] | IC50 [15] | Ratio [16] | IC50 [17] | Ratio [18] | Structure (SMILES) | inhibition at 25 µM [3] | Ratio IC50 [8] | Ratio IC50 [14]
1 | Dose-dependent effect | 970 nM | 0.04 | 0.62 | 0.09 | 0.88 | 2.5 µM (≈ 1.29 µg/mL) | 0.55 | 2.3 µM | Active | Dose-dependent effect | 2100 nM | 1.04 | 3.3 µM | 0.2 | O=C(Oc1ccc(/C=C/c2ccc(OC(=O)c3cc(O)c(O)c(O)c3)cc2)cc1)c1cc(O)c(O)c(O)c1 | > 50% | 5.2 | 2.2
2 | Dose-dependent effect | 1280 nM | 0.16 | 0.61 | 0.57 | 0.53 | 6 µM (≈ 3.1 µg/mL) | 0.62 | 5 µM | Active | Dose-dependent effect | 2300 nM | 0.58 | 3.1 µM | 0.29 | O=C(Oc1ccc(/C=C/c2cccc(OC(=O)c3cc(O)c(O)c(O)c3)c2)cc1)c1cc(O)c(O)c(O)c1 | > 50% | 5.3 | 1.4
